Experimental data: ChEMBL document CHEMBL1142461, “In vitro biological evaluation of novel 7-O-dialkylaminoalkyl cytotoxic pectolinarigenin derivatives against a panel of human cancer cell lines” (Bioorg Med Chem Lett, 2008)

Key:
[1] = Antiproliferative activity against human Huh-7D12 cells after 48 hrs by sulforhodamine B assay; type: functional, cell-based; details: Huh-7D12, 48 h
In short: (§1)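 Cells grown in RPMI 1640 (ACHN, C32, COR-L23) or DMEM (142BR, A375, A549, Caco-2, Huh-7D12), seeded and allowed to attach for 24 h. Then exposed 48 h to six serial dilutions (DMSO ≤0.5% final, matched in solvent controls), in six replicates. Fixed with ice-cold 40% TCA for 1 h at 4 °C and SRB-stained, read at 564 nm. Survival taken as % of untreated control; IC50 from dose–response curve; mean ± SD.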

[2] = test system: COR-L23; experiment: Antiproliferative activity against human COR-L23 cells after 48 hrs by sulforhodamine B assay; type: functional, cell-based; details: COR-L23, 48 h; in short: as §1
[3] = Partition coefficient, log P of the compound; type: physicochemical; details: octanol/water
[4] = test system: C32; experiment: Antiproliferative activity against human C32 cells after 48 hrs by sulforhodamine B assay; type: functional, cell-based; details: C32, 48 h; in short: as §1
[5] = Antiproliferative activity against human 142BR cells after 48 hrs by sulforhodamine B assay; type: functional, cell-based; in short: as §1
[6] = test system: ACHN; experiment: Antiproliferative activity against human ACHN cells after 48 hrs by sulforhodamine B assay; type: functional, cell-based; in short: as §1
[7] = test system: A549; experiment: Antiproliferative activity against human A549 cells after 48 hrs by sulforhodamine B assay; type: functional, cell-based; details: A549, 48 h; in short: as §1
[8] = test system: Caco-2; experiment: Antiproliferative activity against human Caco-2 cells after 48 hrs by sulforhodamine B assay; type: functional, cell-based; details: Caco-2, 48 h; in short: as §1
[9] = test system: A-375; experiment: Antiproliferative activity against human A375 cells after 48 hrs by sulforhodamine B assay; type: functional, cell-based; details: A-375, 48 h; in short: as §1

SMILES	logP [3]	IC50 [6]	IC50 [7]	IC50 [8]	IC50 [9]	IC50 [1]	IC50 [2]	IC50 [4]	IC50 [5]
COc1ccc(-c2cc(=O)c3c(O)c(OC)c(OCCN(C)C)cc3o2)cc1	2.3	10.5 µM	13.2 µM	> 100 µM	> 100 µM	> 100 µM	9.2 µM	> 100 µM	> 100 µM
COc1ccc(-c2cc(=O)c3c(O)c(OC)c(OCCN4CCCC4)cc3o2)cc1	2.6	12.7 µM	> 100 µM	> 100 µM	38.6 µM	> 100 µM	> 100 µM	54.7 µM	> 100 µM
COc1ccc(-c2cc(=O)c3c(O)c(OC)c(OCCN4CCOCC4)cc3o2)cc1	1.9	55.7 µM	85.1 µM	> 100 µM	58.8 µM	> 100 µM	39.5 µM	47.6 µM	> 100 µM
CCN(CC)CCOc1cc2oc(-c3ccc(OC)cc3)cc(=O)c2c(O)c1OC	3	54.1 µM	59.9 µM	> 100 µM	> 100 µM	> 100 µM	41.9 µM	> 100 µM	> 100 µM
COc1ccc(-c2cc(=O)c3c(O)c(OC)c(O)cc3o2)cc1 [PECTOLINARIGENIN]	2	15.2 µM	5.6 µM	5.3 µM	8.2 µM	> 100 µM	4.1 µM	7 µM	> 100 µM

The remaining compounds from weak to strong by IC50 [6], led by results:

logP [3]	IC50 [6]	IC50 [7]	IC50 [8]	IC50 [9]	SMILES	IC50 [1]	IC50 [2]	IC50 [4]	IC50 [5]
3	92.6 µM	44.9 µM	78.6 µM	52.3 µM	COc1ccc(-c2cc(=O)c3c(O)c(OC)c(OCCN4CCCCC4)cc3o2)cc1	> 100 µM	34.1 µM	63.6 µM	> 100 µM
-0.7	17.2 µM	38.8 µM	6.2 µM	32.9 µM	COc1ccc(-c2cc(=O)c3c(O)c(OC)c(O[C@@H]4O[C@H](CO[C@@H]5O[C@@H](C)[C@H](O)[C@@H](O)[C@H]5O)[C@@H](O)[C@H](O)[C@H]4O)cc3o2)cc1 [PECTOLINARIN]	50.8 µM	5 µM	7.2 µM	> 100 µM
2.4	10.8 µM	7.4 µM	> 100 µM	7.7 µM	COc1ccc(-c2cc(=O)c3c(O)c(OC)c(OCCCN(C)C)cc3o2)cc1	> 100 µM	7.2 µM	8.9 µM	> 100 µM
